From ChEMBL document CHEMBL1156574, “Synthesis and biological properties of benzothiazole, benzoxazole, and chromen-4-one analogues of the potent antitumor agent 2-(3,4-dimethoxyphenyl)-5-fluorobenzothiazole (PMX 610, NSC 721648)” (J Med Chem, 2008)
Activity calls are given as the source filed them. The rule behind the calls is not given here.

How the values were obtained:
MCF7 [1] = experiment: Antiproliferative activity against estrogen receptor positive human MCF7 cells after 72 hrs by MTT assay; format: functional; conditions: MCF7, 72 h
In short: (§1)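 Growth inhibition was tested in triplicate in breast lines MCF-7 (ER +ve) and MDA 468 (ER −ve). Values are means of three independent experiments, reported as GI50.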

[2] = Antiproliferative activity against estrogen receptor deficient human MDA468 cells after 72 hrs by MTT assay; format: functional; conditions: MDA-MB-468, 72 h; in short: as §1
[3] = Cell cycle arrest in estrogen receptor deficient human MDA468 cells assessed as accumulation at G2/M phase at 0.1 uM after 24 hrs by flow cytometry; format: functional, cell-based; conditions: MDA-MB-468
In short: (§2)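 MDA 468 breast cells were left untreated or exposed for 24–72 h. Cellular DNA content was measured by flow cytometry, with 10 000 events per sample. Percentages in pre-G1, G1, S and G2/M were taken from the DNA histograms and compared with the nontreated control. Independent analyses were run ≥3 times.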

[4] = Cell cycle arrest in estrogen receptor deficient human MDA468 cells assessed as accumulation at G2/M phase at 0.1 uM after 48 hrs by flow cytometry; format: functional, cell-based; conditions: MDA-MB-468; in short: as §2
[5] = Cell cycle arrest in estrogen receptor deficient human MDA468 cells assessed as accumulation at G2/M phase at 0.1 uM after 72 hrs by flow cytometry; format: functional, cell-based; conditions: MDA-MB-468; in short: as §2
[6] = target: T1, Aryl hydrocarbon receptor (Rattus norvegicus, UniProt P41738); experiment: Displacement of [3H]tetrachlorodibenzo-p-dioxin from aryl hydrocarbon receptor in CRL:WI rat liver cytosol
T1 sequence (P41738 whole entry): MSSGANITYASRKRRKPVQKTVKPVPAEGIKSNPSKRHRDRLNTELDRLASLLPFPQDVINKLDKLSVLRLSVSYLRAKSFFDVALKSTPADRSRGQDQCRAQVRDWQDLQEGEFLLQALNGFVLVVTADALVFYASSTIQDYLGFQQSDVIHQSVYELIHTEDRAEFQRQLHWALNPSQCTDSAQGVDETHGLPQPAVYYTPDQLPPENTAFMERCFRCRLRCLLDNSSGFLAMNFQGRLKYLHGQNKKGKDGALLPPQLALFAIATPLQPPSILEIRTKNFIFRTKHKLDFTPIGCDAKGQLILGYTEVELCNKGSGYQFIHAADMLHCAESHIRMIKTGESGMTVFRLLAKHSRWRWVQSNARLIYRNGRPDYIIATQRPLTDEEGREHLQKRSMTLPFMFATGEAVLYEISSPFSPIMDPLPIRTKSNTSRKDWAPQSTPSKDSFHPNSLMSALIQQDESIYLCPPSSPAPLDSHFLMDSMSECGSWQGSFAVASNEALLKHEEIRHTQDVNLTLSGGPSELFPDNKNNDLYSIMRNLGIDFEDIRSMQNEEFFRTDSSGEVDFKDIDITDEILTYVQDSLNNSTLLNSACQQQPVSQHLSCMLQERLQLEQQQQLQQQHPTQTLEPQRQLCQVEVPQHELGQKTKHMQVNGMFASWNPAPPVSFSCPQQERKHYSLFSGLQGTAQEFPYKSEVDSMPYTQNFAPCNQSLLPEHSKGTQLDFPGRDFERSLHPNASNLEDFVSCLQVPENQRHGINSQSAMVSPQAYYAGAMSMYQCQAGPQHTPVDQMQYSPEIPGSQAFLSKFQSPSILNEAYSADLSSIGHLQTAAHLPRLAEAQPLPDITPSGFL
In short: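 Aryl hydrocarbon receptor binding was measured in CRL:WI rat liver cytosol by displacement of [3H]tetrachlorodibenzo-p-dioxin. IC50 was determined, and Ki was also reported.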

MCF7 [7] = experiment: Antiproliferative activity against human estrogen receptor positive MCF7 cells after 72 hrs by MTT assay in presence of aryl hydrocarbon receptor antagonist alpha-naphthoflavone; format: functional; conditions: MCF7, 72 h
[8] = Antiproliferative activity against estrogen receptor deficient human MDA468 cells after 72 hrs by MTT assay in presence of aryl hydrocarbon receptor antagonist alpha-naphthoflavone; format: functional; conditions: MDA-MB-468, 72 h
[9] = Cell cycle arrest in estrogen receptor deficient human MDA468 cells assessed as accumulation at S phase at 1 uM after 24 hrs by flow cytometry; format: functional, cell-based; conditions: MDA-MB-468; in short: as §2
[10] = Cell cycle arrest in estrogen receptor deficient human MDA468 cells assessed as accumulation at G2/M phase at 1 uM after 24 hrs by flow cytometry; format: functional, cell-based; conditions: MDA-MB-468; in short: as §2
MDA-MB-468 = experiment: Induction of apoptosis in estrogen receptor deficient human MDA468 cells assessed as accumulation at preG1 phase at 1 uM after 24 hrs by flow cytometry; format: functional, cell-based; in short: as §2

Row | Compound | GI50 (MCF7 [1]) | GI50 [2] | also measured
1 | COc1cc(-c2nc3ccc(F)cc3o2)cc(OC)c1OC | 1.09 µM | 0.037 µM | 
2 | COc1ccc2nc(-c3ccc(O)cc3)sc2c1 | 45.8 µM | 9.67 µM | 
3 | COc1cc(-c2nc3cc(F)ccc3o2)cc(OC)c1OC | 16 µM | 2.58 µM | 
4 | CS(=O)(=O)c1ccc2nc(-c3ccc(O)cc3)sc2c1 | 62.3 µM | 42.2 µM | 
5 | COc1ccc(-c2nc3ccc(F)cc3o2)cc1 | 41 µM | 9.55 µM | 
6 | COc1ccc(-c2nc3ccc(F)cc3o2)c(OC)c1 | 69.9 µM | 3.29 µM | 
7 | COc1ccc(-c2nc3cc(F)ccc3s2)cc1OC | < 0.0001 µM | < 0.0001 µM | Activity [3]: Active; Activity [4]: Active; Activity [5]: Active; IC50 [6]: 0.025 µM; Ki [6]: 0.0068 µM; GI50 (MCF7 [7]): 0.514 µM; GI50 [8]: 0.27 µM
8 | Oc1cccc(-c2nc3cc(F)ccc3s2)c1 | 0.57 µM | 0.2 µM | 
9 | COc1cccc(OC)c1-c1nc2ccc(F)cc2o1 | 90.7 µM | 98.6 µM | 
10 | COc1cccc(-c2nc3cc(F)ccc3o2)c1 | 39.5 µM | 0.87 µM | 
11 | Oc1ccc(-c2nc3ccc(Br)cc3s2)cc1 | 4.16 µM | 0.28 µM | 
12 | Oc1ccc(-c2nc3cc(F)ccc3s2)cc1 | 0.4 µM | 0.21 µM | 
13 | Fc1ccc2nc(-c3ccc4c(c3)OCO4)oc2c1 | 19.2 µM | 6.77 µM | 
14 | CCOc1ccc2nc(-c3ccc(O)cc3)sc2c1 | > 100 µM | > 100 µM | 
15 | Oc1ccc(-c2nc3ccc(Cl)cc3s2)cc1 | 26.5 µM | 0.28 µM | 
16 | COc1ccccc1-c1nc2cc(F)ccc2o1 | 0.36 µM | 0.27 µM | 

Row | Compound | GI50 (MCF7 [1]) | GI50 [2] | also measured
17 | COc1ccc(-c2cc(=O)c3ccc(F)cc3o2)cc1OC | 27.9 µM | 0.45 µM | 
18 | COc1cc(OC)cc(-c2nc3ccc(F)cc3o2)c1 | 3.72 µM | 0.46 µM | 
19 | COc1ccc(-c2nc3cc(F)ccc3[nH]2)cc1OC | 85.7 µM | 94.4 µM | Activity [3]: inactive; Activity [9]: inactive
20 | CCc1ccc2nc(-c3ccc(O)cc3)sc2c1 | > 100 µM | > 100 µM | 
21 | COc1ccc(-c2nc3cc(F)ccc3o2)c(OC)c1 | 2.16 µM | 0.54 µM | 
22 | COc1ccc(-c2nc3cc(F)ccc3o2)cc1 | 22.7 µM | 0.76 µM | 
23 | Oc1ccc(-c2nc3cc(C(F)(F)F)ccc3s2)cc1 | 13.8 µM | 0.1 µM | 
24 | COc1cccc(OC)c1-c1nc2cc(F)ccc2o1 | 58.1 µM | 22 µM | 
25 | COc1ccc(-c2nc3ccc(F)cc3o2)cc1OC | 3.53 µM | 0.017 µM | 
26 | COc1cc(OC)cc(-c2nc3cc(F)ccc3o2)c1 | 45.4 µM | 0.79 µM | 
27 | COc1ccc(-c2cc(=O)c3cc(F)ccc3o2)cc1OC | 83.4 µM | 20.6 µM | 
28 | Oc1ccc(-c2nc3ccc(F)cc3s2)cc1 | 54 µM | 0.5 µM | 
29 | Fc1ccc2oc(-c3ccc4c(c3)OCO4)nc2c1 | 61.4 µM | 14.5 µM | 
30 | COc1ccc(-c2nc3cc(F)ccc3o2)cc1OC | 0.83 µM | 0.33 µM | Activity [10]: Active; Activity [3]: inactive; Activity [9]: Active; Activity (MDA-MB-468): Active
31 | COc1cccc(-c2nc3ccc(F)cc3o2)c1 | 35.1 µM | 2.02 µM | 
32 | COc1ccccc1-c1nc2ccc(F)cc2o1 | 0.82 µM | 1.19 µM | 
